For data set [1], the system named is A549. Nature of the data set: Photocytotoxicity in human A549 cells assessed as reduction in cell viability preincubated for 1 hr followed by visible light irradiation for 30 mins and measured after 72 hrs by MTT assay. Type of data set: functional, cell-based. To be noted: for IC50: A549, light or radiation study. The method, boiled down:
(§1)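 A549 or MCF7 cells (9000/well, grown 24 h) were given compound in medium with ≤1% DMSO for 1 h at 37 °C in the dark, washed twice and placed in PBS. They were irradiated with 400–700 nm light (11 mW) for 10, 20 or 30 min, then incubated 72 h in the dark. Viability was read by MTT (2 h, 37 °C), with formazan in DMSO at 570 nm. Unirradiated wells served as dark control.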
(In general: Tetrazolium assays rely on reduction of a dye to a coloured formazan, in cell work by metabolically active cells.)

Data set [2] in a line: (§2) Dark toxicity in human A549 cells assessed as reduction in cell viability incubated for 72 hrs by MTT assay. Type of data set: cell-based. The settings on record: A549 cells. The method, boiled down:
(§3)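 Cells seeded at 9000/well in DMEM with 10% FBS, grown 24 h at 37 °C in 5% CO2. Compound in medium with ≤1% DMSO for 1 h at 37 °C in the dark, washed twice with PBS, kept unirradiated, then incubated 72 h in the dark. MTT (5 mg mL-1 stock) added for 2 h at 37 °C, formazan dissolved in DMSO, absorbance read at 570 nm.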

A short description of data set [3]: Dark toxicity in human MCF7 cells assessed as reduction in cell viability incubated for 72 hrs by MTT assay. The class given is cell-based. The method, boiled down:
as §3

The subject of another data set is MCF7. Nature of the data set: Photocytotoxicity in human MCF7 cells assessed as reduction in cell viability preincubated for 1 hr followed by visible light irradiation for 30 mins and measured after 72 hrs by MTT assay. The class given is functional, cell-based. The settings on record: MCF7, light or radiation study. The method, boiled down:
as §1

Data set [4] deals with A549. In words: Photocytotoxicity in human A549 cells assessed as reduction in cell viability preincubated for 1 hr followed by two-photon NIR light irradiation for 10 mins and measured after 72 hrs by MTT assay. To be noted: A549, light or radiation study.
Data set [5] is described as follows: Lipophilicity, logP of compound in n-Octanol/water. The class given is physicochemical.
The nature of data set [6]: Drug uptake in human A549 cells at 10 uM incubated for 1 hr by FACS analysis. Type of data set: ADME, cell-based. The settings on record: a549, 1 h. The method, boiled down:
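A549 cells (1.5 × 10^5/well) were washed and given 10 µM compound in medium with 1% DMSO for 0, 0.5, 1 or 2 h at 37 °C. They were irradiated in PBS with visible light (400–700 nm, 11 mW) for 10 min, then trypsinized and resuspended in HBSS. Blue coumarin fluorescence was read by flow cytometry on about 10000 cells.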
For orientation: A flow cytometer gives signals particle by particle.

The subject of data set [7] is A549. Nature of the data set: Photo-induced drug release in human A549 cells assessed as increase in blue fluorescence at 10 uM incubated for 1 hr prior to PBS washout followed by visible light irradiation for 2 mins and further incubated for 10 mins by fluorescence imaging analysis. Type of data set: ADME, cell-based. The settings on record: a549, 1 h. The method, boiled down:
(§4)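 A549 cells (2 × 10^5/well, seeded a day before) received 10 µM compound for 1 h at 37 °C in the dark and were washed with cold PBS. They were irradiated with 400–700 nm light (11 mW) for 0, 2, 5, 10, 15, 20 or 30 min, then held 10 min. Blue-channel fluorescence was imaged and given as the mean of 30 cells, fitted to an exponential.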

The subject of data set [8] is A549. In words: Photo-induced drug release in human A549 cells assessed as increase in blue fluorescence at 10 uM incubated for 1 hr prior to PBS washout followed by visible light irradiation and further incubated for 10 mins by fluorescence imaging analysis. The settings on record: a549, 1 h, TDE = time-dependent effect. Type of data set: ADME, cell-based. The method, boiled down: as §4

Data set [9] is described as follows: Drug localization in human A549 cells mitochondria at 10 uM incubated for 1 hr prior to PBS washout followed by visible light irradiation for 10 mins by inverted fluorescence microscopy analysis. Type of data set: ADME. To be noted: a549, 1 h. The method, boiled down:
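A549 cells were loaded with 10 µM compound in complete DMEM for 1 h at 37 °C, washed, and irradiated in PBS with 400–700 nm light (11 mW) for 10 min. Mito Red (100 nM, 15 min) was added before a PBS wash. Coumarin signal was imaged at ex/em 350/460 nm and Mito Red at 550/580 nm. Overlap was taken from a scatter plot as Pearson's correlation coefficient.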

Data set [10] concerns A549. In words: Induction of mitochondrial membrane depolarization in human A549 cells after 30 mins by JC-1 dye staining based FACS analysis (reference value: 5.3 +/- 1.1 %). The class given is functional. To be noted: 0.5 h.
In data set [11] the test system is A549. In words: Induction of mitochondrial membrane depolarization in human A549 cells after 1 hr by JC-1 dye staining based FACS analysis (reference value: 5.3 +/- 1.1 %). The class given is functional.
The subject of data set [12] is A549. The data set is described as §2. The class given is cell-based. The settings on record: a549, 72 h, time 72 hrs. The method, boiled down:
as §3

Data set [13] concerns A549. Nature of the data set: Dark toxicity in human A549 cells assessed as reduction in cell viability upto 20 uM incubated for 72 hrs by MTT assay. Type of data set: cell-based. The settings on record: a549, 72 h. The method, boiled down: as §3
The test system of data set [14] is A549. Nature of the data set: Photocytotoxicity in human A549 cells assessed as reduction in cell viability at 5 uM preincubated for 1 hr followed by visible light irradiation upto 30 mins and measured after 72 hrs by MTT assay. The settings on record: time 73.5 hrs, TDE = time-dependent effect. Type of data set: functional, cell-based. The method, boiled down: as §1

Data set [15] has as its system A549. In words: Photocytotoxicity in human A549 cells assessed as reduction in cell viability at 10 uM preincubated for 1 hr followed by two-photon NIR light irradiation for 5 mins and measured after 72 hrs by MTT assay. The class given is functional. To be noted: time 4385 min, 73.08 h. The method, boiled down: (§5)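 A549 cells (9000/well) were treated with compound for 1 h at 37 °C in the dark, then moved to PBS. They were irradiated with a two-photon femtosecond laser (800 nm, 50 mW) for 0, 5, 10, 15 or 20 min, then incubated 72 h in the dark in medium. Viability was read by MTT over 2 h, with formazan in DMSO at 570 nm. Unirradiated wells served as dark control.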

Data set [16] relates to A549. Nature of the data set: Photocytotoxicity in human A549 cells assessed as reduction in cell viability at 10 uM preincubated for 1 hr followed by two-photon NIR light irradiation for 10 mins and measured after 72 hrs by MTT assay. The class given is functional. To be noted: time 4390 min, 73.17 h. The method, boiled down:
as §5

The subject of data set [17] is A549. Nature of the data set: Photocytotoxicity in human A549 cells assessed as reduction in cell viability at 10 uM preincubated for 1 hr followed by two-photon NIR light irradiation for 20 mins and measured after 72 hrs by MTT assay. The class given is functional. The settings on record: time 4400 min, 73.33 h. The method, boiled down: as §5
Data set [18] in a line: Drug release in 1: 9 DMSO/PBS at pH 7 at 50 uM under visible light irradiation upto 20 mins by emission spectroscopy. The class given is ADME. The settings on record: buffer, pH 7, 20 min. The method, boiled down: (§6)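 Drug release was measured across pH 4–9. Solutions of 50 µM in 1:9 DMSO/buffer were irradiated with 400–700 nm light (11 mW) at 2 cm and 25 °C, in 2-min steps over 0–20 min. Release was taken from coumarin reporter emission (ex 385 nm, em 475 nm). A dark control received no light.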

Data set [19] can be described thus: Drug release in 1: 9 DMSO/PBS at pH 9 at 50 uM under visible light irradiation upto 20 mins by emission spectroscopy. The class given is ADME. The settings on record: buffer, pH 9, 20 min. The method, boiled down:
as §6

A short description of data set [20]: Drug release in 1: 9 DMSO/PBS at pH 4 at 50 uM under visible light irradiation upto 20 mins by emission spectroscopy. Type of data set: ADME. To be noted: buffer, pH 4, 20 min. The method, boiled down: as §6

Turning to `Nc1ccn([C@@H]2O[C@H](CO)[C@@H](O)C2(F)F)c(=O)n1` [GEMCITABINE], the IC50 was determined as 650 nM in the data set on A549 [1], 1360 nM in the data set with MCF7 and 800 nM in the data set with A549 [4]. The IC50 at 72 h in data set [2] came to 750 nM; in [3] it was 1460 nM.

`CCN(CC)c1ccc(/C=C/C(=O)OC[C@H]2O[C@@H](n3ccc(N)nc3=O)C(F)(F)[C@@H]2O)c(O)c1` displayed a logP in data set [5] of 2.1. In addition, the Drug uptake entry in [6] and in data set [9] was “Active” in each case. Moreover, the Drug metabolism result was “Metabolite_Detected” in the data set on A549 [7]; “Tde” with A549 [8]; “Active” in [18]; “Active” in [19]; “Active” in data set [20]. For the same compound, the Activity was 13.9% in the data set on A549 [10]; 82.3% in the data set on A549 [11]; “Dose-Dependent Effect” with A549 [1] (time 73.5 hrs); “Non-Toxic” with A549 [12]; “Non-Toxic” in the data set on A549 [13]; “Tde” in the data set with A549 [14]. Besides, the figures for the Activity in the data set with A549 [15], with A549 [16] and with A549 [17] were 35%, 47% and 57%, respectively. In addition, the IC50 was found to be 5050 nM with A549 [1], 5450 nM in the data set on MCF7 and 12500 nM with A549 [4].

What is called IC50 is the concentration needed to halve the response being measured. A word on the logP: it is a log measure of how a compound divides between an organic and an aqueous phase. A high value points to a more lipophilic compound.

The record behind these values is ChEMBL document CHEMBL5329148, “Visible and NIR light photoactivatable o-hydroxycinnamate system for efficient drug release with fluorescence monitoring” (RSC Med Chem, 2023).
